Results on one compound are retold here after ChEMBL document CHEMBL4261552, “4-Hydroxy-N-[3,5-bis(trifluoromethyl)phenyl]-1,2,5-thiadiazole-3-carboxamide: a novel inhibitor of the canonical NF-κB cascade” (Medchemcomm, 2017).

Assay [1] deals with T1, Inhibitor of nuclear factor kappa-B kinase subunit epsilon (Homo sapiens, UniProt Q14164).
T1 sequence (Q14164 whole entry): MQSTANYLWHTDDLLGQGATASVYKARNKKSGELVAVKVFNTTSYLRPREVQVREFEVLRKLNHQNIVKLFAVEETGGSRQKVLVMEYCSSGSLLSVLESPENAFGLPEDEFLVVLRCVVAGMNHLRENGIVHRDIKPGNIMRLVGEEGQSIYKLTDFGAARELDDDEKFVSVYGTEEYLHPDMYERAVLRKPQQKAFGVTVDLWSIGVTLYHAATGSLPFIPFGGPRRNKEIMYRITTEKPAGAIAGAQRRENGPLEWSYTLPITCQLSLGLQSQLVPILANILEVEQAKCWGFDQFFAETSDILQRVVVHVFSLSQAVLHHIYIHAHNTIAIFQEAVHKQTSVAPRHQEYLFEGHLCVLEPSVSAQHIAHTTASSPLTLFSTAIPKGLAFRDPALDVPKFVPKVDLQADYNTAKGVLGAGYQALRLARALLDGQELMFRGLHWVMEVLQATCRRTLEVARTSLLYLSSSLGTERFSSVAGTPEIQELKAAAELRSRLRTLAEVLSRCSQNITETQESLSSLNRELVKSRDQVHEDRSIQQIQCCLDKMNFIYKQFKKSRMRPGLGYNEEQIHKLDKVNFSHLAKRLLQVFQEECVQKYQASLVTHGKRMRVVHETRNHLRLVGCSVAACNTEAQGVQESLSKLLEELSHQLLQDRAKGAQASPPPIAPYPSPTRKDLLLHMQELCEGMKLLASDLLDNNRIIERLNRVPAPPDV
Put plainly: Inhibition of human IKKepsilon using ERLLDDRHDSGLDSMKDEE as substrate after 60 mins in presence of ATP by ADP-Glo kinase assay. Background: ADP-Glo first removes unused ATP, then detects ADP through luciferase.

A further assay concerns Jurkat. Briefly: Inhibition of TNFalpha-activated canonical NF-kB signaling pathway in human Jurkat cells assessed as residual activity at 1 uM after 6 hrs by luciferase reporter gene assay relative to control. Type of assay: cell-based. An outline of the steps: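 Jurkat cells nucleofected with 3 µg of NF-κB-RE firefly luciferase and TK-Renilla plasmids (10:1), then cultured 24 h at 37 °C. Compound added for a further 6 h, with TNFα in the last 20 min. Firefly luminescence normalized to Renilla and expressed as % of DMSO+TNFα control; mean ± SD of three experiments.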
(In general: Reporter assays use an easily measured gene product as a stand-in for the process of interest.)

The subject of assay [2] is MDA-MB-231. Briefly: Inhibition of constitutively activated canonical NF-kB signaling pathway in human MDA-MB-231 cells assessed as residual activity at 10 uM after 24 hrs by luciferase reporter gene assay relative to control. It is filed as cell-based. The gist of the method: (§1)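 MDA-MB-231 cells (constitutive NF-κB) nucleofected with 3 µg of NF-κB-RE firefly luciferase plus TK-Renilla plasmids (10:1), then cultured 24 h. Compound added for a further 6 h or 24 h, without stimulus. Firefly/Renilla ratio expressed as % of DMSO-treated control; mean ± SD of three independent experiments.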

Assay [3] concerns the target T2, Inhibitor of nuclear factor kappa-B kinase subunit beta (Homo sapiens, UniProt O14920).
T2 sequence (O14920 whole entry): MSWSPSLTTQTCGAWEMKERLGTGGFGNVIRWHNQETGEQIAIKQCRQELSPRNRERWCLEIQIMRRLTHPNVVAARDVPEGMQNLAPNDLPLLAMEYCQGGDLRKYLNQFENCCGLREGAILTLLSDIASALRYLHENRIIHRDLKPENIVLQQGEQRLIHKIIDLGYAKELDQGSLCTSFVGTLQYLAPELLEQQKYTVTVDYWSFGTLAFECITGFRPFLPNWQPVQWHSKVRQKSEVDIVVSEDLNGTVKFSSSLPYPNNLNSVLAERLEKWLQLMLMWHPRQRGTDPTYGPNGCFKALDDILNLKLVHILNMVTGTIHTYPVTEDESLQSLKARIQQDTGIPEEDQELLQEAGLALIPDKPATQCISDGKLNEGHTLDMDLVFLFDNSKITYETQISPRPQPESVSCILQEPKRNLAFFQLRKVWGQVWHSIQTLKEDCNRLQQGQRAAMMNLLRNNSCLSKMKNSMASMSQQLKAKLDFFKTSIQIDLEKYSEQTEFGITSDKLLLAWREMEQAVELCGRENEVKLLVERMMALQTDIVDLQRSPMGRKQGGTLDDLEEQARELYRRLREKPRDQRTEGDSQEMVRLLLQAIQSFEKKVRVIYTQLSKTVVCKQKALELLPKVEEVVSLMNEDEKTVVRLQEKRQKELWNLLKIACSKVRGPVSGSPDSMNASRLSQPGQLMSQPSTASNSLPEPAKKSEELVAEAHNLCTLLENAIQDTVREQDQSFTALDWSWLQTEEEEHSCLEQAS
Put plainly: Inhibition of IKK-beta in human Jurkat cells assessed as reduction in TNFalpha-stimulated IkBalpha degradation preincubated for 60 mins followed by TNFalpha stimulation for 20 mins by immunoblot analysis. Type of assay: cell-based. (In general: In western blotting, separated proteins are transferred to a membrane and probed.)

Assay [4] relates to MDA-MB-231. Put plainly: Antiproliferative activity against human MDA-MB-231 cells assessed as DNA content after 72 hrs by Hoechst 33258 staining based fluorescence assay. As to conditions: MDA-MB-231, 72 h. It is filed as functional, cell-based. The gist of the method: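 MDA-MB-231 cells (5 x 10³/well) grown in DMEM with 10% FBS and exposed to 0.001 - 200 µM compound or DMSO vehicle for 72 h. Cells were washed with PBS and lysed in 0.02% SDS in SSC buffer for 1 h at 37 °C. Hoechst 33258 (1 µg/mL) was then added and fluorescence read at ex 355/em 460 nm. IC50 taken by nonlinear regression; mean ± SD of three independent experiments.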

For assay [5], the target named is Mitogen-activated protein kinase kinase kinase 14 (Homo sapiens, UniProt Q99558). Put plainly: Inhibition of human NIK using AKDVDQGSLCTSFVGTLQY as substrate after 60 mins in presence of ATP by ADP-Glo kinase assay.
Chain of Mitogen-activated protein kinase kinase kinase 14 (Q99558 whole entry): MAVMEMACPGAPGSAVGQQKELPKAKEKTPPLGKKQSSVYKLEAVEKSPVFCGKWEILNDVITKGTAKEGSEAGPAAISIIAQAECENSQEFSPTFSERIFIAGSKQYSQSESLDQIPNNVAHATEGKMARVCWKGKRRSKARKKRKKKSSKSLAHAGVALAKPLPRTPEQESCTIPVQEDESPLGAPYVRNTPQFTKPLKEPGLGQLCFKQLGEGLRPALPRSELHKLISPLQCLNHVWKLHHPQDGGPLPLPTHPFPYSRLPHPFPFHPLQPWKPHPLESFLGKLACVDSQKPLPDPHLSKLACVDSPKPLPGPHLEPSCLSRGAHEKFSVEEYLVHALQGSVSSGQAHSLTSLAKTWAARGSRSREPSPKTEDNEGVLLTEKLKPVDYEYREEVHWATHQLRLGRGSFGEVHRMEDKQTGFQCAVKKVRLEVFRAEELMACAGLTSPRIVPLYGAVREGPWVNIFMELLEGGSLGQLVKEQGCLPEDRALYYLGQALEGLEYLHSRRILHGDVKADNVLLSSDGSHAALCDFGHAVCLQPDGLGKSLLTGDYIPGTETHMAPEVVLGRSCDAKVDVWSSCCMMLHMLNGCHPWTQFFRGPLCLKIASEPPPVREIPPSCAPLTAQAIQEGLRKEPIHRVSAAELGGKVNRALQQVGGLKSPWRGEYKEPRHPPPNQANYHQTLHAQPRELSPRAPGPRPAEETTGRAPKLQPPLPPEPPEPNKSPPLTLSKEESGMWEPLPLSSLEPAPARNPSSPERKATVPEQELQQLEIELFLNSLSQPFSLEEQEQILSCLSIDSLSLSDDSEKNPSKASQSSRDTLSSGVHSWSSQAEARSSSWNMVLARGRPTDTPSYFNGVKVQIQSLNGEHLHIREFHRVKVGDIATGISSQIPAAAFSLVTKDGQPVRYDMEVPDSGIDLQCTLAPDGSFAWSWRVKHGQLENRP
Assay [6] addresses T3, Inhibitor of nuclear factor kappa-B kinase subunit alpha (Homo sapiens, UniProt O15111).
T3 sequence (O15111 whole entry): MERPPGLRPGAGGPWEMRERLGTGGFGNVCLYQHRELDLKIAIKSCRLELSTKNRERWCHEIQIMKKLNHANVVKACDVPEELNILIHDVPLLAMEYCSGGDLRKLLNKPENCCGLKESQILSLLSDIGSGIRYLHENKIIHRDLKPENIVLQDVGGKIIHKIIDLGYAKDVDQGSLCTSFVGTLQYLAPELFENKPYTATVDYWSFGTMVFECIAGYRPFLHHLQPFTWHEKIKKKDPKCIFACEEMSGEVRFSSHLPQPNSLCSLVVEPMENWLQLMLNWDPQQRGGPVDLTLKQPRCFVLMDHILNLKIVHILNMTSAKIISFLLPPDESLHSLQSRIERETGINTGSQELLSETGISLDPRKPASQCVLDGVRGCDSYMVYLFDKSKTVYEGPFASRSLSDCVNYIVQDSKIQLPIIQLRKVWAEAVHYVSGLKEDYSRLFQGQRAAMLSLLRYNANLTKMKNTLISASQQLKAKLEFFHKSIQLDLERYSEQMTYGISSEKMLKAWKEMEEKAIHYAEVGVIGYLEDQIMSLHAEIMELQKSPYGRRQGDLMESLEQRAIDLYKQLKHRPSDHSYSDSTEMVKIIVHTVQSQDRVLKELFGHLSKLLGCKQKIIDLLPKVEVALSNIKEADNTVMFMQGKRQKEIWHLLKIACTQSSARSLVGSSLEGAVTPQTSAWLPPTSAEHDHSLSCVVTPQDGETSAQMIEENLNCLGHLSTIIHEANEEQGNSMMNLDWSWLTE
Briefly: Inhibition of human IKKalpha using ERLLDDRHDSGLDSMKDEE as substrate after 60 mins in presence of ATP by ADP-Glo kinase assay.

In assay [7] the test system is MDA-MB-231. Briefly: Inhibition of constitutively activated canonical NF-kB signaling pathway in human MDA-MB-231 cells assessed as residual activity at 10 uM after 6 hrs by luciferase reporter gene assay relative to control. It is filed as cell-based. An outline of the steps: as §1
Assay [8] deals with MDA-MB-231. Put plainly: Cytotoxicity against human MDA-MB-231 cells after 72 hrs by CellTox green assay. It is filed as cell-based. The conditions noted are these: MDA-MB-231, 72 h. An outline of the steps: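 MDA-MB-231 cells (5×10^3/well) exposed to 0.001 - 100 µM compound or DMSO vehicle for 72 h. Membrane-integrity loss read by CellTox green fluorescence. IC50 taken by nonlinear regression; mean ± SD of three independent experiments.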

Assay [9] deals with T2, Inhibitor of nuclear factor kappa-B kinase subunit beta. Put plainly: Inhibition of human IKKbeta using ERLLDDRHDSGLDSMKDEE as substrate after 60 mins in presence of ATP by ADP-Glo kinase assay.

Structures are written as SMILES.

As for `O=C(Nc1cc(Cl)cc2c1[nH]c1cnccc12)c1cccnc1`, the half-maximal inhibitory concentration (IC50) in [1] is > 100 µM; in [3] it was 0.186 µM; with MDA-MB-231 [4], 0.9 µM; in assay [5], > 100 µM; in [6] it was > 100 µM; in the assay with MDA-MB-231 [8] it was > 100 µM. Further, the IC50 in assay [9] was 0.087 µM. In addition, the Activity is 38.1% with Jurkat, 8.67% in the assay with MDA-MB-231 [2] and 19.5% with MDA-MB-231 [7].

By IC50 is commonly meant the midpoint of a concentration-inhibition curve.
